Test results as given in ChEMBL document CHEMBL2412973, “Design, synthesis, and anti-tumor activities of novel triphenylethylene-coumarin hybrids, and their interactions with Ct-DNA” (Bioorg Med Chem Lett, 2013).
Activity calls are given as the source filed them. The rule behind the calls is not given here.

Legend:
MCF7 = experiment: Antiproliferative activity against human MCF7 cells after 48 hrs by MTT assay; type: functional, cell-based; details: MCF7, 48 h
K562 = experiment: Antiproliferative activity against human K562 cells after 48 hrs by MTT assay; type: functional, cell-based; details: K562, 48 h
A549 = experiment: Antiproliferative activity against human A549 cells after 48 hrs by MTT assay; type: functional, cell-based; details: A549, 48 h
DNA [1] = experiment: Binding affinity to calf thymus DNA in phosphate buffer at pH 7.4 assessed as hypochromic effect at 1.0 x 10^-5 M by UV-visible spectroscopy; type: nucleic-acid assay; details: Bos taurus
Method in brief: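 Compound at 1.0×10^-5 M titrated with Ct-DNA (0–180 μM) in 10 mM phosphate buffer pH 7.4, 50 mM NaCl, 4% DMSO, 25 °C; UV-Vis absorption change at absorption maximum, hypochromicity percentage derived, binding fitted.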

DNA [2] = experiment: Binding affinity to calf thymus DNA in phosphate buffer at pH 7.4 at 5 uM after 10 mins by fluorescence spectroscopy; type: nucleic-acid assay; details: Bos taurus
Method in brief: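 Compound at 5.0×10^-6 M, excited at 329–336 nm depending on compound, titrated with Ct-DNA (0–90 μM) in 10 mM phosphate buffer pH 7.4, 50 mM NaCl, 4% DMSO, 25 °C; emission near 455 nm; F/F0 plotted against DNA concentration, Stern-Volmer analysis gives binding efficiency.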

Bel-7402 = experiment: Antiproliferative activity against human Bel7402 cells after 48 hrs by MTT assay; type: functional, cell-based; details: Bel-7402, 48 h
HL-60 = experiment: Antiproliferative activity against human HL60 cells after 48 hrs by MTT assay; type: functional, cell-based; details: HL-60, 48 h
DNA [3] = experiment: Binding affinity to calf thymus DNA in phosphate buffer at pH 7.4 assessed as change in melting temperature at 5 uM after 10 mins by thermal denaturation method; type: nucleic-acid assay; details: Bos taurus
Method in brief: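 Thermal denaturation: Ct-DNA 5.0×10^-5 M with or without compound at 5.0×10^-6 M, phosphate buffer (1 mM, pH 7.4) with 5 mM NaCl and 4% DMSO; melting curves recorded, Tm taken as temperature at which half the DNA melts; ΔTm relative to free Ct-DNA.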

DNA [4] = experiment: Binding affinity to calf thymus DNA in phosphate buffer at pH 7.4 assessed as intercalation in DNA at 20 uM after 10 mins by circular dichroism method; type: nucleic-acid assay; details: Bos taurus
Method in brief: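 CD spectra of Ct-DNA (5.0×10^-5 M) with and without compound (2.0×10^-5 M) recorded in 10 mM phosphate buffer pH 7.4 containing 50 mM NaCl and 4% DMSO at 25 °C.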

[5] = Cytotoxicity against mouse Osteoblasts at 10 uM after 48 hrs by MTT assay; type: cell-based; details: osteoblast
Method in brief: (§1)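 Primary osteoblasts isolated from newborn mouse skull, exposed to compound for 48 h; cell death measured by MTT; % cytotoxicity versus untreated cells, mean ± SEM of six replicates, significance by p-value.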

[6] = Cytotoxicity against mouse Osteoblasts at 40 uM after 48 hrs by MTT assay; type: cell-based; details: osteoblast; method in brief: as §1
[7] = Cytotoxicity against mouse Osteoblasts at 100 uM after 48 hrs by MTT assay; type: cell-based; details: osteoblast; method in brief: as §1
[8] = Cytotoxicity against mouse Osteoblasts at 1 uM after 48 hrs by MTT assay; type: cell-based; details: osteoblast; method in brief: as §1
[9] = Cytotoxicity against mouse Osteoblasts at 20 uM after 48 hrs by MTT assay; type: cell-based; details: osteoblast; method in brief: as §1

SMILES	IC50 (MCF7) [µM]	IC50 (K562) [µM]	IC50 (A549) [µM]	Activity (DNA [1]) [%]	Activity (DNA [2])	IC50 (Bel-7402) [µM]	IC50 (HL-60) [µM]	ΔTm (DNA [3]) [°C]	Activity (DNA [4])	Activity [5] [%]	Activity [6] [%]	Activity [7] [%]	Activity [8] [%]	Activity [9] [%]
O=c1oc2cc(OCCN3CCCC3)ccc2c(-c2ccc(O)cc2)c1-c1ccccc1	50	44.5	54.3											
O=c1oc2cc(OCCN3CCOCC3)ccc2c(-c2ccc(OCCN3CCOCC3)cc2)c1-c1ccccc1	> 100	> 100	> 100	13	2.68 ×10² /M	> 100	> 100	2	Active					
O=c1oc2cc(OCCN3CCCCC3)ccc2c(-c2ccc(OCCN3CCCCC3)cc2)c1-c1ccccc1	11.4	2.91	6.64	23	4.21 ×10³ /M	8.19	5.28	4.3	Active	-2.6	14.2	39.2	-8	7.4
CCN(CC)CCOc1ccc(-c2c(-c3ccccc3)c(=O)oc3cc(OCCN(CC)CC)ccc23)cc1	7.9	3.79	8.31			8.04	3.98			3.2	20.6	42.2	-3.1	12.2
COc1ccc2c(-c3ccc(OCCN4CCCC4)cc3)c(-c3ccccc3)c(=O)oc2c1	> 100	93.3	89.8											
O=c1oc2cc(OCCN3CCCCC3)ccc2c(-c2ccc(O)cc2)c1-c1ccccc1	86.6	81.2	91.2											
COc1ccc2c(-c3ccc(O)cc3)c(-c3ccccc3)c(=O)oc2c1	> 100	> 100	> 100											
O=c1oc2cc(O)ccc2c(-c2ccc(O)cc2)c1-c1ccccc1	> 100	> 100	> 100	8	5.41 ×10² /M			1.1	inactive					
CCN(CC)CCOc1ccc(-c2c(-c3ccccc3)c(=O)oc3cc(OC)ccc23)cc1	76.7	88.8	60.8											
COc1ccc2c(-c3ccc(OCCN4CCCCC4)cc3)c(-c3ccccc3)c(=O)oc2c1	29.6	19.6	23.4	12	3.12 ×10³ /M			3.2	Active					
O=c1oc2cc(OCCN3CCCC3)ccc2c(-c2ccc(OCCN3CCCC3)cc2)c1-c1ccc(OCCN2CCCC2)cc1	92.8	75.3	86.3											
COc1ccc2c(-c3ccc(OCCN4CCOCC4)cc3)c(-c3ccccc3)c(=O)oc2c1	> 100	> 100	> 100											
O=c1oc2cc(OCCN3CCOCC3)ccc2c(-c2ccc(OCCN3CCOCC3)cc2)c1-c1ccc(OCCN2CCOCC2)cc1	> 100	> 100	> 100											
CCN(CC)CCOc1ccc2c(-c3ccc(O)cc3)c(-c3ccccc3)c(=O)oc2c1	> 100	> 100	> 100											
CCN(CC)CCOc1ccc(-c2c(-c3ccc(OCCN(CC)CC)cc3)c3ccc(OCCN(CC)CC)cc3oc2=O)cc1	68.8	41.9	45.2											
O=c1oc2cc(OCCN3CCCCC3)ccc2c(-c2ccc(OCCN3CCCCC3)cc2)c1-c1ccc(OCCN2CCCCC2)cc1	48.2	39.4	56.3	25	3.16 ×10⁴ /M			8.8	Active					
O=c1oc2cc(OCCN3CCCC3)ccc2c(-c2ccc(OCCN3CCCC3)cc2)c1-c1ccccc1	12.3	4.58	6.31			8.66	5.93			-6.7	18.2	36.1	-5.1	10.1
O=c1oc2cc(OCCN3CCOCC3)ccc2c(-c2ccc(O)cc2)c1-c1ccccc1	> 100	> 100	94.1											
CC/C(=C(\c1ccccc1)c1ccc(OCCN(C)C)cc1)c1ccccc1 [TAMOXIFEN]	13.5													
O=c1oc2cc(O)ccc2c(-c2ccc(O)cc2)c1-c1ccc(O)cc1	> 100	> 100	> 100											
